Data as given in paper PMC5568793 (Science translational medicine, 2017).

Tests used:
type I collagen [1] = target: T1, type I collagen (Mus musculus, UniProt P11087+Q01149); test: Ex vivo lung uptake in low dose bleomycin vascular leak; settings: day 14, 2.5 h post injection
Procedure, shortened: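 Male C57Bl/6 mice, 7–8 weeks old, received a single intratracheal bleomycin dose of 0.1 U/kg in saline, with or without FTY720 at 1 mg/kg i.p. three times weekly. 3G9 or isotype 1E6 antibody was given at 1 mg/kg i.p. three times weekly. All dosing started on day 0. On day 14, 68Ga probe was given as an i.v. femoral bolus under isoflurane. Mice were killed 150 min post-injection; the left lung was weighed and gamma-counted.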

type I collagen [2] = target: T1, type I collagen; test: Lung uptake of probe in bleomycin mouse model of pulmonary fibrosis; format: in vivo
Procedure, shortened: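 Male C57BL/6 mice (10 weeks, 20–28 g) received transtracheal bleomycin at 2.5 U/kg in 50 μL PBS through a cervical incision; sham mice were controls. On day 14, 68Ga probe was given as an i.v. bolus via femoral vein catheter under isoflurane. Dynamic PET-CT ran for 120 min, read as decay-corrected lung VOI %ID/cc. Mice were killed 150 min post-injection and organs weighed and gamma-counted.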

[3] = mouse, in vivo, iv
type I collagen [4] = target: T1, type I collagen; test: PET lung signal in low dose bleomycin vascular leak; format: in vivo; settings: day 14, 50-80 min after injection
Procedure, shortened: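 Male C57Bl/6 mice received intratracheal low-dose bleomycin (0.1 U/kg) and/or FTY720 (1 mg/kg i.p. thrice weekly), with 1E6 (1 mg/kg i.p. thrice weekly) where stated, all from day 0. On day 14, under isoflurane, 68Ga probe was given as an i.v. femoral bolus. Static PET ran for 30 min starting 50 min post-injection, with CT. MLEM reconstruction was used; lung VOIs of about 65 mm3 were read as decay-corrected %ID/cc.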

T1 sequence (P11087 152-1207 limits assumed): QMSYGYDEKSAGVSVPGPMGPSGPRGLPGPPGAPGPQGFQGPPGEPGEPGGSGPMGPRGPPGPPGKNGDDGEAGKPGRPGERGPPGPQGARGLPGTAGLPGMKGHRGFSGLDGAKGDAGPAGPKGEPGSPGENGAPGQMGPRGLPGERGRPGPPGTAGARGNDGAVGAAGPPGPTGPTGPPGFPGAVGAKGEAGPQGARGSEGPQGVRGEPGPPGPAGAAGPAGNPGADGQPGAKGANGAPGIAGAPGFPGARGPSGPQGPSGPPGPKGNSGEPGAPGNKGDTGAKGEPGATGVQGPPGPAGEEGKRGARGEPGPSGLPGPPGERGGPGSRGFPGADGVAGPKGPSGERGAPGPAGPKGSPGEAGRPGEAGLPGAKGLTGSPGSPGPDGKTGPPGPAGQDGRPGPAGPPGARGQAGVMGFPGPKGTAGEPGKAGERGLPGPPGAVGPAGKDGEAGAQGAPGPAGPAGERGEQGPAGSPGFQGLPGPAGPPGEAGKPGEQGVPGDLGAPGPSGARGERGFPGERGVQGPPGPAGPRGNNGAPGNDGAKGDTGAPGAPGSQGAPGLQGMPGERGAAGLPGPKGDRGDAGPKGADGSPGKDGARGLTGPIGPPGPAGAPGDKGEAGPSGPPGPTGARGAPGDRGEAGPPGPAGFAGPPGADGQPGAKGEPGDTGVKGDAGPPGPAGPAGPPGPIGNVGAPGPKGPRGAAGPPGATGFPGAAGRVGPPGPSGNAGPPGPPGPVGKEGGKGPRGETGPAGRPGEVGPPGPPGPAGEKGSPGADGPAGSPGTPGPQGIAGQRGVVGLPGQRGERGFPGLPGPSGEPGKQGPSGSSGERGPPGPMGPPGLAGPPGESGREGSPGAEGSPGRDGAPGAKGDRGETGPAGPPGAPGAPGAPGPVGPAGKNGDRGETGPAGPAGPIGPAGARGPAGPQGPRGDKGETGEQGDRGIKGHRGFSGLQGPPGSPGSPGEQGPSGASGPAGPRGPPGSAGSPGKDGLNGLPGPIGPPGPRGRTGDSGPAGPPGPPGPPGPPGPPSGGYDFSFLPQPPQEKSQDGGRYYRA
T1 sequence (Q01149 86-1125 limits assumed): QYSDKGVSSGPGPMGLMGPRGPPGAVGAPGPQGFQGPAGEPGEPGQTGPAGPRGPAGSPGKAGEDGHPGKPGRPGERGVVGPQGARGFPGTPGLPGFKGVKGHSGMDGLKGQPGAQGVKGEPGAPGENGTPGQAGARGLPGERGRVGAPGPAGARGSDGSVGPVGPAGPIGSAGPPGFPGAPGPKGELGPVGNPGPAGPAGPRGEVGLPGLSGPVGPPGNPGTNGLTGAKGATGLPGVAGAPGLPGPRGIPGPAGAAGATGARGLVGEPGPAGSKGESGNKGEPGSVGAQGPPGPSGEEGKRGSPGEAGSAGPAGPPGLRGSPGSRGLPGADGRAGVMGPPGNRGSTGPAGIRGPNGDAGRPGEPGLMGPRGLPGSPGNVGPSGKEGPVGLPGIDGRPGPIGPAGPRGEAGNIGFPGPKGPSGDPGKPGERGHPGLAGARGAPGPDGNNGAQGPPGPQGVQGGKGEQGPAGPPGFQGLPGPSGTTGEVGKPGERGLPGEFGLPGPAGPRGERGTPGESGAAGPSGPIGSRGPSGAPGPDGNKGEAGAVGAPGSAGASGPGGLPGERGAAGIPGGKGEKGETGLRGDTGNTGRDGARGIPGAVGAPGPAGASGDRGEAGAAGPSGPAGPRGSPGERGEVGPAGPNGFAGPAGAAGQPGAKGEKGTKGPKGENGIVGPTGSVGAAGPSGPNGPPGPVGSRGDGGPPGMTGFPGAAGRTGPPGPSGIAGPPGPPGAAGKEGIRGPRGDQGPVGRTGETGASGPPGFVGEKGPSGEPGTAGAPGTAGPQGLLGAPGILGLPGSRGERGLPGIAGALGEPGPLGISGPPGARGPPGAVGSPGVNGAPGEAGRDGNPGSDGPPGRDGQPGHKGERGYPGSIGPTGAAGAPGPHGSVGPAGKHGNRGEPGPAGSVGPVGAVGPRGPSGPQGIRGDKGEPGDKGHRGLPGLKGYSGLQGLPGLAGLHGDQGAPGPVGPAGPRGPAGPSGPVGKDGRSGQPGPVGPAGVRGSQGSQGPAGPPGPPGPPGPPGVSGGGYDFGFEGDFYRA

## CC(C)C[C@H](NC(=O)[C@@H]1CSSC[C@H](NC(=O)[C@H](Cc2c[nH]cn2)NC(=O)[C@H](Cc2c[nH]c3ccccc23)NC(=O)[C@H](CCCCNC(=O)CNC(=O)CCC(C(=O)O)N2CCN(CC(=O)O)CCN(CC(=O)O)CC2)NC(=O)CCC(C(=O)O)N2CCN(CC(=O)O)CCN(CC(=O)O)CC2)C(=O)N[C@@H]([C@@H](C)O)C(=O)N[C@@H]([C@@H](C)O)C(=O)N[C@@H](CCCCNC(=O)CNC(=O)CCC(C(=O)O)N2CCN(CC(=O)O)CCN(CC(=O)O)CC2)C(=O)N[C@@H](Cc2ccccc2)C(=O)N2CCC[C@H]2C(=O)N[C@@H](Cc2c[nH]cn2)C(=O)N[C@@H](Cc2c[nH]cn2)C(=O)N[C@@H](Cc2ccc(O)cc2)C(=O)N1)C(=O)N[C@@H](Cc1ccc(O)cc1)C(=O)N[C@@H](Cc1ccc(-c2ccccc2)cc1)C(N)=O (some centres unmarked) [^68Ga-CBP8, metal not drawn]
Type I collagen [1]
  ex vivo lung uptake, LDBVL group relative to FTY group: five times more uptake
  ex vivo lung uptake, LDBVL group relative to LDB group: three times more
  ex vivo lung uptake, LDBVL+1E6 group relative to 3G9-treated group: six times higher uptake
  ex vivo lung uptake, LDBVL+1E6 group relative to LDBVL+3G9 group: three times more uptake
Type I collagen [2]; BM day 14 (n=7) vs sham (n=11)
  ex vivo lung uptake, BM-mice day 14 relative to sham animals: 5 fold
Type I collagen [2]; discussion statement, mouse models of pulmonary fibrosis
  probe uptake in fibrotic mouse lungs compared to control lungs: 6 fold
[3]
  blood half-life: 32.9 ± 4.5 min
Type I collagen [4]; FTY mice (FTY720 only), n=6
  PET lung signal: 1.5 ± 0.1 %ID/cc
Type I collagen [4]; LDB mice (low dose BM only), n=4
  PET lung signal: 1.7 ± 0.1 %ID/cc
Type I collagen [4]; LDBVL+1E6 mice (irrelevant antibody), n=11
  PET lung signal: 3.0 ± 0.2 %ID/cc
Type I collagen [4]; LDBVL+3G9 mice (anti-αvβ6 antibody), n=11
  PET lung signal: 1.9 ± 0.2 %ID/cc
